Assay outcomes from PubChem.
SENP1 FRET inh: human SENP1 catalytic domain inhibitors, primary screen, biochemical, FRET, uHTS. inhibition, % at 10 µM. actives 0.21% (n = 360,000). recombinant SENP1 catalytic domain, CyPet-SUMO1-YPet FRET cleavage. Sentrin-specific protease 1 (Homo sapiens), Q9P0U3;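 active means inhibition at least 30% at 10 µM, raw YFP signal under a set limit, fluorescence ratio 0.5 to 1.5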;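 further: 0% = enzyme with DMSO and 100% = no enzyme wells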
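Assay system – human recombinant His6-tagged SENP1 catalytic domain enzyme · Input – SENP1 enzyme, 20 pM final · Buffer or medium – Tris pH 8 buffer plus EDTA, NaCl, BME, BSA, NP40, catalase · Schedule – 50 min reaction at room temperature · Technique – FRET read of cyan and yellow fluorescence · Control set – no-enzyme wells low, DMSO-plus-enzyme wells high control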
Arrestin-AP2 inh: inhibitors of beta-arrestin/AP2 binding, primary screen, biochemical, GPCR trafficking, flow cytometry | FITC-arrestin peptide / GST-AP2 beads; AP2 beta2 appendage carries R879A mutation | inhibition, % at 10 µM | actives 0.31% (n = 340,000) | AID 504490, 2011;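 active means inhibition above a set limit, near 3 SD of compounds lacking own fluorescence, cut at about 54% in these data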;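 further: plate controls were DMSO wells for no effect and 5 µM unlabelled arrestin peptide for full effect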
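Assay system: GST-AP2 R879A bound to glutathione beads, E. coli-expressed; Medium: PBS with 0.05% Tween 20 and 0.1% BSA; Also added: fluorescein-tagged arrestin peptide at 50 nM final; Timing: 12 min plus 1 h, RT; Measured by: flow cytometry, FL1 (488/535 nm); Evaluation: percent drop in bead-associated FITC signal.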
NR3A LBD binder: binders of NR3A ligand-binding domain, primary screen, biophysical, differential scanning fluorimetry, uHTS; Glutamate receptor ionotropic, NMDA 3A (GRIN3A) ligand-binding domain; NR3A LBD differential scanning fluorimetry, Tm shift; 0% = protein alone, 100% = glycine-bound protein; Tm shift relative to glycine control, % at 25 µM; actives 2.5% (n = 340,000); AID 1259313, 2017;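 active means melting temperature shift of at least 10% of the positive control shift, at one fixed dose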
hiPSC survival: enhancers of single-cell hiPSC survival, primary screen, ATPlite luminescence; 100% = ROCK inhibitor wells, 0% = DMSO; survival enhancement, % at 20 µM; actives 0.044% (n = 360,000); AID 602274, 2012; in the data active means survival enhancement above about 18%;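 further: cells exposed to compounds for 16 hours before the ATP read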
H9c2 protect: cardioprotection against H2O2-induced cell death, primary screen, uHTS, H9c2 cells, ATPLite luminescence; protection from H2O2 cell death, % at 20 µM; actives 0.63% (n = 360,000); H9c2 cardiomyocytes, H2O2 injury protection, 2 h;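 active means compounds giving at least 50% protection of heart cells from peroxide-induced death in the single-dose screen, raw or plate-pattern-corrected value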;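 further: 0% = DMSO wells with peroxide and 100% = DMSO wells without peroxide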
FAS-TE inh: FAS thioesterase domain inhibitors, primary screen, biochemical, fluorescence intensity, uHTS. recombinant FAS-TE, OMFH fluorogenic substrate, fluorescence endpoint. inhibition, % at 15 µM. actives 0.67% (n = 360,000). AID 602261, 2012;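 active means compounds whose normalised, plate-corrected inhibition of enzyme fluorescence in the single-dose primary screen is 50% or more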;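 further: 0% = DMSO with enzyme and 100% = substrate without enzyme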
An asterisk follows results filed as active. In the library only some 4% were active in any assay of this set; here they are far more common.

Results for CNS(=O)(=O)c1cccc(C(=O)NCC2(N3CCCCC3)CCCCC2)c1 ?
SENP1 FRET inh: -1.0; Arrestin-AP2 inh: -25.6; NR3A LBD binder: -1.6; hiPSC survival: -0.1; H9c2 protect: 0.1; FAS-TE inh: -5.4

What do the screens show for `COc1ccccc1[C@@H]1C(c2cccc(Cl)c2)=NN(c2ccc(Br)cc2)[C@H]1C(=O)N1CCOC1=O`?
SENP1 FRET inh: -59.3; Arrestin-AP2 inh: 4.0; NR3A LBD binder: 5.3; hiPSC survival: 1.7; H9c2 protect: -10.8; FAS-TE inh: 22.2

Results for COc1ccc(CN2C(=O)C(C)Nc3ncnc(N4CCN(c5ccccc5)CC4)c32)cc1 (stereo not drawn) ?
SENP1 FRET inh: -9.5; Arrestin-AP2 inh: 2.8; NR3A LBD binder: -1.3; hiPSC survival: 0.1; H9c2 protect: 31.6; FAS-TE inh: 0.8

How did Oc1ccc(CNc2ccccc2)c2cccnc12 do in these assays?
SENP1 FRET inh: -2.3; Arrestin-AP2 inh: 14.4; NR3A LBD binder: -6.1; hiPSC survival: -4.5; H9c2 protect: 32.7; FAS-TE inh: -6.3

Results for CCc1ccc2oc(=O)cc(CN3CCOCC3)c2c1 ?
SENP1 FRET inh: 2.2; Arrestin-AP2 inh: 25.9; NR3A LBD binder: 10.3*; hiPSC survival: -3.2; H9c2 protect: 9.3; FAS-TE inh: -3.2

Results for COCCCNC(=O)c1cccc(S(=O)(=O)N2CC3(C)CC2CC(C)(C)C3)c1 (stereo not drawn) ?
SENP1 FRET inh: 1.2; Arrestin-AP2 inh: 12.6; NR3A LBD binder: 0.8; hiPSC survival: -0.1; H9c2 protect: 5.1; FAS-TE inh: -4.9

How did CCOc1ccc(N=C2SC(C(=O)Nc3ccccc3C#N)C(N)=C2C(=O)Nc2ccc(Cl)cc2)cc1 (stereo not drawn) do in these assays?
SENP1 FRET inh: -5.1; Arrestin-AP2 inh: 3.1; NR3A LBD binder: 26.7*; hiPSC survival: -1.5; H9c2 protect: -0.8; FAS-TE inh: 34.6

What do the screens show for `CN(C(=S)NC(=O)c1ccccc1)C1CCCCC1`?
SENP1 FRET inh: 0.0; Arrestin-AP2 inh: 13.7; NR3A LBD binder: 3.3; hiPSC survival: -0.1; H9c2 protect: 0.4; FAS-TE inh: -2.8

How did CCOc1ccccc1C(=O)NC(C(=O)OCn1nnc2ccccc2c1=O)C(C)C (stereo not drawn) do in these assays?
SENP1 FRET inh: 1.2; hiPSC survival: -2.0; H9c2 protect: -10.8; FAS-TE inh: 6.4

What do the screens show for `O=C(C[C@H]1CC[C@H](NC(=O)Nc2ccccc2F)[C@@H](CO)O1)NCc1ccc(-c2ccccc2)cc1`?
SENP1 FRET inh: 1.3

Results for CS(=O)(=O)Nc1ccc(-c2cn3cccnc3n2)cc1 ?
SENP1 FRET inh: -1.7; Arrestin-AP2 inh: 6.2; NR3A LBD binder: -0.2; hiPSC survival: 0.1; H9c2 protect: 5.3; FAS-TE inh: -2.2

How did CCOc1ccc(N(C)S(=O)(=O)c2ccc(C)c(C(=O)OCC(=O)c3c[nH]c4ccccc34)c2)cc1 do in these assays?
SENP1 FRET inh: -3.2; Arrestin-AP2 inh: 1.1; NR3A LBD binder: 31.3*; hiPSC survival: 5.5; H9c2 protect: -11.8; FAS-TE inh: 38.6

What do the screens show for `CCOC(=O)C1=NN(C(C)=O)C2(CC(=O)N(c3cc(C)cc(C)c3)C2=O)C1` (stereo not drawn)?
SENP1 FRET inh: -0.1; Arrestin-AP2 inh: -0.4; NR3A LBD binder: 13.4*; hiPSC survival: 0.5; H9c2 protect: -4.3; FAS-TE inh: -6.0

How did COc1ccc(NC(=O)/C=C/c2cccc(C(F)(F)F)c2)cn1 do in these assays?
SENP1 FRET inh: -1.3; Arrestin-AP2 inh: 6.3; NR3A LBD binder: 11.4*; hiPSC survival: 0.0; H9c2 protect: -4.3; FAS-TE inh: 4.1

What do the screens show for `Cc1cc(O)c(-c2cc(C(=O)NCCc3ccc(S(N)(=O)=O)cc3)[nH]n2)cc1C`?
SENP1 FRET inh: 1.3; Arrestin-AP2 inh: 34.5; NR3A LBD binder: 21.8*; hiPSC survival: 0.4; H9c2 protect: 13.2; FAS-TE inh: 1.6

Results for O=C(COc1ccc([N+](=O)[O-])cc1)Nc1nc(-c2ccccn2)cs1 ?
SENP1 FRET inh: 8.2; Arrestin-AP2 inh: -19.3; NR3A LBD binder: -7.0; hiPSC survival: 0.5; H9c2 protect: 71.3*; FAS-TE inh: 18.6

Results for Cc1ccc(S(=O)(=O)NCC(=O)OCC(=O)N2N=C(c3ccc(Cl)cc3)CC2c2ccco2)cc1C (stereo not drawn) ?
SENP1 FRET inh: -7.0; Arrestin-AP2 inh: 2.5; NR3A LBD binder: 31.0*; hiPSC survival: 2.5; H9c2 protect: -17.3; FAS-TE inh: 27.4

Results for Cc1cccc([C@@H]2[C@@H]3C(=O)N(Cc4ccccc4)C(=O)[C@@H]3[C@]3(C)C(=O)N(c4cccc(Cl)c4)C(=O)N23)c1 ?
SENP1 FRET inh: 0.0; Arrestin-AP2 inh: 1.4; NR3A LBD binder: -15.0; hiPSC survival: 0.8; H9c2 protect: -1.9; FAS-TE inh: 22.9

How did C[C@@]12C(=O)N(c3ccccc3)C(=O)N1[C@@H]1c3ccccc3OC[C@@H]1[C@H]2c1ccccc1 do in these assays?
SENP1 FRET inh: 3.2; Arrestin-AP2 inh: -2.2; NR3A LBD binder: -0.8; hiPSC survival: -0.2; H9c2 protect: 47.3; FAS-TE inh: 32.4

Results for COc1ccc(Cl)cc1CC1(C)C(=O)Nc2ccc(S(=O)(=O)NC3CCCCC3)cc21 (stereo not drawn) ?
SENP1 FRET inh: 3.2; hiPSC survival: 1.1; H9c2 protect: 5.6; FAS-TE inh: 21.1

What do the screens show for `C#CCOCCOCCOCCNc1nc(N2CCN(C(=O)CCCCCCCCCCNC(=O)[C@H](CCCCN)n3cc(C[C@@H](C)CC)nn3)CC2)nc(N2CCN(C(=O)CCCCCCCCCCNC(=O)[C@@H]([C@H](C)O)n3cc(C)nn3)CC2)n1`?
SENP1 FRET inh: -0.1; Arrestin-AP2 inh: 3.5; NR3A LBD binder: 11.5*; hiPSC survival: -3.7; H9c2 protect: -11.3; FAS-TE inh: -151.5

Results for CC(C)[C@@H](C(=O)N[C@@H](CCc1ccc(O)cc1)C(=O)O)N(C)C(=O)[C@H](CO)NC(=O)[C@@H](O)[C@H](N)CCCCCCCCl ?
SENP1 FRET inh: 4.3; hiPSC survival: -1.3; H9c2 protect: 0.4; FAS-TE inh: -3.0

Results for CC(=O)c1ccc(Nc2nc(C(N)CCc3ccccc3)cs2)cc1 (stereo not drawn) ?
SENP1 FRET inh: -3.0; hiPSC survival: -0.6; H9c2 protect: -6.9; FAS-TE inh: -0.6

What do the screens show for `CCOC(=O)[C@]12CCC=C1N(Cc1cccc3ccccc13)C(=O)[C@H](CC(=O)NCc1ccc(C)o1)C2`?
SENP1 FRET inh: -1.0; hiPSC survival: 0.4; FAS-TE inh: 8.1

How did Cc1csc(NC(=O)c2cc3c(s2)-c2ccccc2OC3)n1 do in these assays?
SENP1 FRET inh: -82.9; Arrestin-AP2 inh: -13.9; NR3A LBD binder: 10.3*; hiPSC survival: -1.0; H9c2 protect: -3.3; FAS-TE inh: -4.9
